These results are taken from ChEMBL document CHEMBL2169863, “Discovery, structure-activity relationship, and biological evaluation of noninhibitory small molecule chaperones of glucocerebrosidase” (J Med Chem, 2012).

Numbering of substitutions follows the chain as printed. Activity calls are given as the source filed them. Unless noted, no cut-off for these calls is given here.

A short description of data set [1]: Cytotoxicity against human dermal fibroblasts expressing GCase L444P/L444P mutant at 5 uM after 6 days. The data set is classed as cell-based. The following applies: fibroblast, 144 h. Summed up:
(§1)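 Fibroblasts of the stated genotype were seeded at 5000 cells/well. After 1 day they were switched to OPTI-MEM with 5% FBS and treated 6 days with compound. Viability was read by CellTiter-Glo luminescence on a parallel plate.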

For data set [2], the system named is Plasma. Nature of the data set: AUClast in C57BL/6 mouse plasma at 50 mg/kg, ip. The data set is classed as ADME, organism-based. On the set-up: time 0 - last, dose 50 mg/kg, route intraperitoneal. The following applies: in vivo. Summed up:
(§2)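 Male C57BL/6 mice, 18−26 g, given a single ip dose of 50 mpk in 20% PEG 400 + 80% (20% HP-β-CD). Plasma, brain and liver were sampled, and brain and liver were homogenized in 3 volumes of PBS pH 7.4 (dilution factor 4). Analysis was by LC−MS/MS. Mean profiles N = 3.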

For data set [3], the system named is Liver. The data set can be described thus: Ratio of AUClast in liver to AUClast in plasma in C57BL/6 mouse at 50 mg/kg, ip. On the set-up: dose 50 mg/kg, route intraperitoneal. It counts as ADME, organism-based. The conditions noted are these: other tissue. Summed up:
as §2

In data set [4] the target is T1, Lysosomal acid glucosylceramidase (Homo sapiens, UniProt P04062).
T1 sequence (P04062 whole entry): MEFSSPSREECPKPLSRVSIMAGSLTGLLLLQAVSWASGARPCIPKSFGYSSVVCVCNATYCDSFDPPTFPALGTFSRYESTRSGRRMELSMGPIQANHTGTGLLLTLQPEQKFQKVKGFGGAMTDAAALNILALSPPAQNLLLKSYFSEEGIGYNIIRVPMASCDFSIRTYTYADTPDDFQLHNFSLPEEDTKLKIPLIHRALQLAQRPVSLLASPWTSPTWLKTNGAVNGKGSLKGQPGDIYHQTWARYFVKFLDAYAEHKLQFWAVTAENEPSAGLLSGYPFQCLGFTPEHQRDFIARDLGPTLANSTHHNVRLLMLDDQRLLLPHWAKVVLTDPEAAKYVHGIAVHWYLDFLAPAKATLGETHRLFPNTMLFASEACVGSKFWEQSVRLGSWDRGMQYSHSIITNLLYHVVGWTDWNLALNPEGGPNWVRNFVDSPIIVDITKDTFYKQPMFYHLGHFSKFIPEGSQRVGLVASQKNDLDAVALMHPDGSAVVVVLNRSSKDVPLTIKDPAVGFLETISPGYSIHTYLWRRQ
Nature of the data set: (§3) Binding affinity to NT-647 labeled glucocerebrosidase by microscale thermophoretic analysis. The conditions noted are these: read-out: Kd(app). In a few lines: (§4)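 NT-647-labeled glucocerebrosidase at ~20 nM in 50 mM phosphate pH 7.2, 0.05% Tween-20. It was mixed 1:1 with a 16-point DMSO dilution series and incubated 15 min at room temperature before capillary microscale thermophoresis. Apparent K_d was taken from the dose-dependent fluorescence change.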
Background: MST reads how a fluorescent partner responds to local heating, with and without ligand.

The target in data set [5] is T2, Lysosomal acid glucosylceramidase (Homo sapiens) (UniProt P04062).
T2 sequence (whole entry): T1 sequence (P04062 whole entry)
The description is as §3. Summed up: as §4

Data set [6] in a line: Cytotoxicity against human dermal fibroblasts isolated from Gcase N370S carrier at 5 uM after 6 days. It counts as cell-based. The following applies: fibroblast, 144 h. In a few lines:
as §1

The test system of data set [7] is T3, Lysosomal acid glucosylceramidase (Homo sapiens), P04062 [N409S].
T3 sequence (whole entry): T1 sequence (P04062 whole entry) with N409S
Nature of the data set: Activation of wild type glucocerebrosidase translocation to lysosome in human dermal fibroblast isolated from N370S carrier incubated for 6 days by LAMP2 co-localization-based laser scanning confocal microscopic analysis relative to vehicle-treated control.

In data set [8] the test system is Brain. Nature of the data set: AUClast in C57BL/6 mouse brain at 50 mg/kg, ip. The data set is classed as ADME, organism-based. On the set-up: dose 50 mg/kg, route intraperitoneal, time 0 - last. The conditions noted are these: in vivo. Summed up: as §2
Data set [9] deals with Liver. The data set can be described thus: Cmax in C57BL/6 mouse liver at 50 mg/kg, ip. It counts as ADME, organism-based. The conditions noted are these: in vivo. On the set-up: dose 50 mg/kg, route intraperitoneal. Summed up: as §2
The test system of data set [10] is Plasma. The data set can be described thus: Half life in C57BL/6 mouse plasma at 50 mg/kg, ip. The conditions noted are these: in vivo. It counts as ADME, organism-based. On the set-up: dose 50 mg/kg, route intraperitoneal. In a few lines:
as §2

Data set [11] concerns Liver. The data set can be described thus: AUClast in C57BL/6 mouse liver at 50 mg/kg, ip. The data set is classed as ADME, organism-based. On the set-up: time 0 - last, dose 50 mg/kg, route intraperitoneal. The following applies: in vivo. Summed up: as §2
For data set [12], the system named is Plasma. Nature of the data set: Tmax in C57BL/6 mouse plasma at 50 mg/kg, ip. It counts as ADME, organism-based. On the set-up: dose 50 mg/kg, route intraperitoneal. The conditions noted are these: in vivo. Summed up:
as §2

Data set [13] has as its system Liver. The data set can be described thus: Tmax in C57BL/6 mouse liver at 50 mg/kg, ip. The data set is classed as ADME, organism-based. On the set-up: dose 50 mg/kg, route intraperitoneal. The conditions noted are these: in vivo. In a few lines:
as §2

The subject of data set [14] is T3, Lysosomal acid glucosylceramidase (Homo sapiens), P04062 [N409S]. Nature of the data set: Activation of Glucocerebrosidase N370S/N370S mutant translocation to lysosome in Gaucher patient dermal fibroblasts incubated for 6 days by LAMP2 colocalization-based laser scanning confocal microscopic analysis relative to vehicle-treated control. Summed up: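 N370S/N370S Gaucher dermal fibroblasts were treated 6 days at 1, 5 or 25 μM, with DMSO vehicle control. Cells were fixed in 3% paraformaldehyde, permeabilized with Triton-X and stained with anti-GCase R386 (Alexa555), anti-LAMP-2 (Alexa488) and DAPI. Confocal imaging used constant laser settings, scoring GCase/LAMP-2 colocalization.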

Data set [15] in a line: Cytotoxicity against human dermal fibroblasts expressing GCase N370S/N370S mutant at 5 uM after 6 days. The following applies: fibroblast, 144 h. The data set is classed as cell-based. In a few lines: as §1
Data set [16] deals with Liver. Nature of the data set: Metabolic stability in CD1 mouse liver microsomes assessed as compound remaining at 1 uM after 60 mins by LC/MS/MS analysis in presence of NADPH. The conditions noted are these: 1 h. The data set is classed as ADME, Microsome. Summed up:
(§5)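 Compound at 1 μM was incubated in duplicate with CD-1 mouse liver microsomes at 37 °C in 100 mM potassium phosphate pH 7.4 with 3 mM MgCl₂, with or without 2 mM NADPH, for 60 min. Reaction was quenched in cold acidified MeCN with internal standard. Parent was quantified by LC−MS/MS as percent of time zero.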

Data set [17] deals with Liver. Nature of the data set: Metabolic stability in CD1 mouse liver microsomes assessed as compound remaining at 1 uM after 60 mins by LC/MS/MS analysis in absence of NADPH. It counts as ADME, Microsome. The conditions noted are these: 1 h. In a few lines: as §5
Data set [18] relates to Caco-2. The data set can be described thus: Apparent permeability of the compound from basal to apical side of human Caco2 cells after 2 hrs. The data set is classed as ADME, cell-based. The following applies: caco-2, 2 h. Summed up: (§6)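 Caco-2 monolayers were grown 3 weeks, with integrity checked by Lucifer yellow. Compound was added apically (pH 6.5 HBSS/HEPES/glucose buffer) or basolaterally (pH 7.4) and incubated 2 h. Transfer was quantified by LC−MS/MS and expressed as P_app. Efflux ratio is P_app B→A over A→B.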
Background: Caco-2 cells form a polarised layer with tight junctions and transporters.

The target in data set [19] is Lysosomal alpha-glucosidase (Homo sapiens) (UniProt P10253). Nature of the data set: Activation of alpha-glucosidase using 4-MU-alpha-glucose as substrate.
Data set [20] deals with Caco-2. The data set can be described thus: Efflux ratio of apparent permeability from basal to apical to apical to basal side of human Caco2 cells after 2 hrs. The data set is classed as ADME, cell-based. The following applies: caco-2, 2 h. In a few lines:
as §6

Data set [21] relates to Brain. The data set can be described thus: AUC (infinity) in C57BL/6 mouse brain at 50 mg/kg, ip. It counts as ADME, organism-based. On the set-up: dose 50 mg/kg, route intraperitoneal, time infinity. The following applies: in vivo. Summed up: as §2
A short description of data set [22]: Activation of alpha-galactosidase using 4-MU-alpha-galactose as substrate.

Broadly, the Cmax is the maximum level reached in the sampled fluid or tissue. As usually defined, the Tmax is the time from dosing to the highest level. As usually defined, the Papp is a coefficient for how fast a substance crosses the barrier. As usually defined, the AUC is the area under the concentration-time curve, a measure of exposure. Low readings indicate less exposure, high ones more exposure. With `C#Cc1ccc(NC(=O)c2cnn3c(C)cc(C)nc23)cc1`, the Activity result in data set [1] is “Non-toxic”; in [5] it was “Dose-dependent effect”; in data set [6], “Non-toxic”; in data set [15], “Non-toxic”. The AUClast came to 434 ng·h/mL in data set [2], 1260 ng·h/mL in data set [8] and 54300 ng·h/mL in data set [11]. In addition, the “Ratio AUC” value in data set [3] worked out at 12512%. The Kd in data set [4] came out at 9 µM. Further, the result in data set [7] and in [14] was Active. The highest level in data set [9] (Cmax) was 17.3 µM. The compound also gave a t1/2 in data set [10] of 1160 min. Also, the time of peak concentration (Tmax) in data set [12] and in data set [13] was 15 min in each case. The Stability is on record as 45% in [16] and 42% in data set [17]. Moreover, the Papp in data set [18] was 2 ×10⁻⁶ cm/s. In addition, the result in [19] and in [22] was inactive. Moreover, the Ratio in [20] is listed as 0.3. For the same compound, the area under the curve (AUC) in [21] stood at 1390 ng·h/mL.
